Measured values published in paper PMC8026699 (Cancer research, 2021).

Columns and labels:
Water solubility in PBS = assay type: physicochemical; settings: PBS buffer pH 7.4, room temperature
Summary of the method: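 10 mg test compound in 1 mL PBS pH 7.4, sonicated 30 min, vortexed 30 min at low speed, then left 16–24 h at room temperature. Filtered (0.22 μm) and 10-fold serially diluted in triplicate in ACN:water (1:1). Internal standard added; LC-MS/MS quantitation against a five-standard calibration curve.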

recombinant human ACSS1 = biological target: T1, recombinant human ACSS1 (Homo sapiens, UniProt Q9NUB1); assay: TranScreener AMP biochemical assay of ACSS1 activity; settings: regardless of the substrate (acetate or propionate)
T1 sequence (Q9NUB1 38-689): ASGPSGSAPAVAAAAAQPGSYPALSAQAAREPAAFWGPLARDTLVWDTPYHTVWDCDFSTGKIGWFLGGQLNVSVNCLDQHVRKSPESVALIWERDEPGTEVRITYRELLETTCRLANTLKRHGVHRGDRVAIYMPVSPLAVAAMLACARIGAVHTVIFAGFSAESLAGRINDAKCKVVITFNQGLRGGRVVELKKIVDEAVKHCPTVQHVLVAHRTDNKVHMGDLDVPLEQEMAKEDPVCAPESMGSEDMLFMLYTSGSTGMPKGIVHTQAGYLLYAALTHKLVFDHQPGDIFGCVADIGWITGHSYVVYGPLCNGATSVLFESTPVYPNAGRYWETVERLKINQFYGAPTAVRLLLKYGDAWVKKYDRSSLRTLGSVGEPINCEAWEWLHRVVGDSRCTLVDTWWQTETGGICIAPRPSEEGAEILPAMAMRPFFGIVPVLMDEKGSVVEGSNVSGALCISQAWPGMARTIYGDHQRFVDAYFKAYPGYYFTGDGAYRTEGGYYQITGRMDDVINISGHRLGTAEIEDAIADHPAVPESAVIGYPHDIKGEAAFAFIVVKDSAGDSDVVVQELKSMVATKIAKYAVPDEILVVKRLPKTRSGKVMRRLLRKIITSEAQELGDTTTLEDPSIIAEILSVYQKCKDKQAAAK
Summary of the method: (§1)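 Test compound was serially diluted in DMSO and added to ACSS1 (2 nM) or ACSS3 (25 nM). Acetate reaction: HEPES pH 7.4 buffer with 140 mM NaCl; final 5 mM acetate, 50 μM ATP, 5 μM CoA. Propionate reaction: HEPES/KCl/CHAPS buffer; final 5 mM propionate, 10 μM ATP, 100 μM CoA. Incubation 120 min, then AMP detected by terbium-antibody/tracer TR-FRET after 30 min. Percent inhibition was set against no-enzyme and DMSO controls.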

recombinant human ACSS3 = biological target: T2, recombinant human ACSS3 (Homo sapiens, UniProt Q9H6R3); assay: TranScreener AMP biochemical assay of ACSS3 activity; settings: regardless of the substrate (acetate or propionate)
T2 sequence (Q9H6R3 30-686): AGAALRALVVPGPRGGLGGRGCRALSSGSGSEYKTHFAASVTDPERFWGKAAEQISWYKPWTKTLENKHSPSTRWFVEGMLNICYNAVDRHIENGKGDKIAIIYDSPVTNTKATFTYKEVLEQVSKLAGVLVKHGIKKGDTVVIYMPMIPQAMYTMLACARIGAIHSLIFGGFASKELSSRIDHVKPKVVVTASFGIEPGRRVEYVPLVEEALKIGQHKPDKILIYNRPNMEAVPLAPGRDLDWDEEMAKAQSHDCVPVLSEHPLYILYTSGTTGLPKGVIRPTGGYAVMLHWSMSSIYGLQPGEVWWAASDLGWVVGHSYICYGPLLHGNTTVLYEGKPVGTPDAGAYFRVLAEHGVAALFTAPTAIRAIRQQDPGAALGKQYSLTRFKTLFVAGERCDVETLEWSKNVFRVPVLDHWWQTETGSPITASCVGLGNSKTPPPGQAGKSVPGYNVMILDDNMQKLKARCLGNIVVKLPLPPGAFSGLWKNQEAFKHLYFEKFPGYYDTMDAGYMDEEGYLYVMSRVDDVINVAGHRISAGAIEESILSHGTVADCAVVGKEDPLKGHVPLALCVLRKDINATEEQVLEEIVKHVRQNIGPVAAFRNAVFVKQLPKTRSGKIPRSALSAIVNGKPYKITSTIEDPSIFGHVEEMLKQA
Summary of the method: as §1

BT474 cells = assay: ERK phosphorylation immunoblot in BT474 cells; assay type: cell-based, human
SKBr3 cells = assay: ERK phosphorylation immunoblot in SKBr3 cells; assay type: cell-based, human
MDA-MB-468 cells = assay: ERK phosphorylation immunoblot in MDA-MB-468 cells; assay type: cell-based, human

## COCCNC(=O)Nc1ccc2nc(-c3cccs3)c(-c3cccs3)nc2c1 [VY-3-249, 1-(2,3-di(thiophen-2-yl)quinoxalin-6-yl)-3-(2-methoxyethyl)urea, reference compound]
Water solubility in PBS
  aqueous solubility: poorly soluble
Recombinant human ACSS1
  inhibitory activity towards ACSS1: neither VY-3-249 nor VY-3-135 displayed any inhibitory activity
Recombinant human ACSS3
  inhibitory activity towards ACSS3: neither VY-3-249 nor VY-3-135 displayed any inhibitory activity

## CS(=O)(=O)CCNCc1ccc(-c2ccc3ncnc(Nc4ccc(OCc5cccc(F)c5)c(Cl)c4)c3c2)o1 [lapatinib]
BT474 cells
  phosphorylation of ERK: decreases phosphorylation of ERK
SKBr3 cells
  phosphorylation of ERK: decreases phosphorylation of ERK
MDA-MB-468 cells
  phosphorylation of ERK: decreases phosphorylation of ERK
